Screening data deposited in PubChem BioAssay by several laboratories.
Most compounds without a hit are left out; they make up all but 7.4% or so of the library.
M1 antag: antagonists of rat M1 muscarinic receptor; B-score at 10 µM; CHO-M1 cells, Fluo-4 calcium, ACh EC80 antagonist mode; hits give low values; Muscarinic acetylcholine receptor M1 (Rattus norvegicus), P08482; hit rate 3.4% among 64,000; AID 628, 2007;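 active = calcium fluorescence response, raw or row-and-column corrected B-score, differing from the plate sample mean either way at a set confidence level, mostly lower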
Target sequence (P08482 whole entry, looked up): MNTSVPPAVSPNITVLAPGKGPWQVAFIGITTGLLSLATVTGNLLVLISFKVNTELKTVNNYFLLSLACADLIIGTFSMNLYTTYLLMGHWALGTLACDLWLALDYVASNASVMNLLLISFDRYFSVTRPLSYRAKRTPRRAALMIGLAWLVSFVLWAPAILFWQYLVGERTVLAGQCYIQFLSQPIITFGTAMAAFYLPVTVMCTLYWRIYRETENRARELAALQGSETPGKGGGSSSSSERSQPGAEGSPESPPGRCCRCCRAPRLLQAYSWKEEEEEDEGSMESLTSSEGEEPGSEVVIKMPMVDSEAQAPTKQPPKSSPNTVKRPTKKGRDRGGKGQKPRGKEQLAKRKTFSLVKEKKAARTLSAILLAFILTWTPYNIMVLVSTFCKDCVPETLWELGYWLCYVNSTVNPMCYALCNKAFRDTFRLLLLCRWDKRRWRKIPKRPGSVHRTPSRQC
Jurkat viability: cytotoxicity toward Jurkat T cells, primary screen, cytotoxicity control, cell-based, Jurkat E6.1, 60K MLSMR library | Jurkat E6.1 viability, ATP luminescence, 48 h | inhibition, % at 4 µM | AID 463, 2006 | hit rate 1.2% among 56,000;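 active = inhibition above the mean inhibition of all tested compounds plus 3 SD, cut at about 28% in these data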
S1P3 agonist: human S1P3 receptor agonists, primary screen, cell-based, primary and confirmation, NFAT-BLA reporter; Sphingosine 1-phosphate receptor 3 (Homo sapiens), Q99500; S1P3 NFAT-BLA reporter cells, agonism, FRET ratio; relative to 1 µM S1P, basal subtracted; activation, % at 4.5 µM; hit rate 0.1% among 60,000; AID 373, 2006;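 active = activation above the screen-wide mean plus 3 SD, cut at about 4.5% in these data, passing the limit was not always enough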
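Assay system: stable CHO line with human S1P3, Gα16, NFAT-BLA reporter; Detection: FRET β-lactamase substrate fluorescence, excitation 405 nm, 460/535 nm emission ratio, background-subtracted; Read-out: percent activation versus median 1 µM S1P response, basal-subtracted, per plate; Incubation: cells plated overnight, compound 4 h 37 °C, substrate 2 h RT.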
JNK3 blocker: JNK3 kinase activity inhibitors, primary screen, biochemical, human, purified enzyme | Mitogen-activated protein kinase 10 (Homo sapiens), P53779 | HTS | inhibition, % at 8 µM | hit rate 0.61% among 60,000; in the data active = inhibition above about 17%;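 also: 0% = DMSO and 100% = reference inhibitor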
M1 ag: M1 muscarinic receptor agonists, primary screen, CHO-M1 cells, Fluo-4 calcium, agonist mode. Muscarinic acetylcholine receptor M1. Fluo-4 calcium fluorescence; hits give high values. B-score at 10 µM. hit rate 3% among 64,000. AID 626, 2007;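 active = fluorescence rise, raw or as B-score row- and column-corrected plate score, outside the 99.7% band of its plate's samples, either direction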
S1P1 ag-PAM: S1P1 agonists and agonism potentiators, primary screen, cell-based, primary and confirmation screens, CRE-bla reporter; Sphingosine 1-phosphate receptor 1 (Homo sapiens), P21453; S1P1 CRE-bla cells, forskolin, beta-lactamase FRET, potentiator mode; S1P1 agonist co-added at EC20, 2 nM; 100% = saturating reference agonist, 0% = basal; activation, % at 9.5 µM; hit rate 0.57% among 56,000;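 active = activation above a cutoff set at the mean activation of all tested compounds plus 3 SD, cut at about 54% in these data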;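 also: forskolin at 4 µM as EC80 and the EC20 agonist is SEW2871; 100% = SEW2871 at its EC100 plus forskolin at EC80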
M1 antag conf: rat M1 muscarinic receptor antagonists, confirmation, CHO cells, Fluo-4 calcium, duplicate. ACh EC80 antagonism; hits give low values. shares compounds with M1 antag. hit rate 43% among 1,700. calcium response (max-min fluorescence) at 10 µM;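 active = calcium response below the same-plate mean of wells given acetylcholine alone at its 80%-effect dose, minus 3 SD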;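 also: raw fluorescence intensity difference in arbitrary instrument units and not normalized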
mGluR4 antag: human mGluR4 response to M1 antagonist hits, M1 allosteric modulator project, cell-based, antagonist mode, secondary assay 1 | AID 678, 2007 | fluorescence response (max-min) at 10 µM | hit rate 0.9% among 1,700 | CHO-mGluR4 calcium flux, Fluo-4 fluorescence, glutamate EC80; hits give low values | shares compounds with M1 antag;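 active = fluorescence response below the plate's average for near-maximal glutamate wells, less 3 SD of those wells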;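 also: raw unnormalized fluorescence span taken in the window right after glutamate addition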
* = called active by the depositor; x = no result shown.

SMILES	M1 antag	Jurkat viability	S1P3 agonist	JNK3 blocker	M1 ag	S1P1 ag-PAM	M1 antag conf	mGluR4 antag
CCN(CCNC(=O)CN1CCN(Cc2ccc(Cl)cc2)C1=O)c1ccccc1	-0.031	x	x	x	0.015	x	x	x
O=C(Nc1ccc2c(c1)OCCO2)C1CCCN(S(=O)(=O)c2cccs2)C1 (stereo not drawn)	-0.74	1	-1	-1	2.3	-3	x	x
COc1ccccc1S(=O)(=O)Cc1ccc(C(=O)N2CCN(c3ccccc3)CC2)o1	-0.9	-4	-1	-6	1.9	13	x	x
CCN(CC)CCN1C(=O)C2C3c4ccccc4C(c4ccccc43)C2C1=O (stereo not drawn)	-3.6*	5	0	-4	-0.0039	x	561	271
CCOC(=O)C1CCCN(C(=O)c2cc3c(=O)n4cccc(C)c4nc3n2C)C1 (stereo not drawn)	0.078	0	-1	0	0.44	-29	x	x
CCCCC(=O)Nc1ccc2c(c1)nc(CCN1CCOCC1)n2C	-0.62	0	1	2	0.5	0	x	x
COC(=O)CSc1nc2sc3c(c2c(=O)n1C1CCCCC1)CCN(C)C3	-2.7*	x	-3	3	-2.7*	-24	486*	261
Cn1c(=O)oc2cc(S(=O)(=O)Nc3cccc(F)c3)ccc21	0.092	2	-1	-1	-0.58	-1	x	x
CCOC(=O)c1[nH]c2ccc(OCC)cc2c1NC(=O)CN1CCN(c2ccccn2)CC1	-2.5*	-4	0	-1	1	11	581	198
CCC(c1nnnn1Cc1ccco1)N(Cc1ccccc1OC)Cc1cc2cc(C)ccc2[nH]c1=O (stereo not drawn)	-2.2*	2	-1	-2	0.65	2	590	201
CCN(C(=O)c1cc2cc(OC)ccc2oc1=O)c1ccccc1	0.4	1	-1	-4	-0.56	5	x	x
CCOC(=O)C1CCCN(C(=O)Cc2ccc(OC)c(OC)c2)C1 (stereo not drawn)	0.17	1	-1	-14	-0.01	7	x	x
CCN(CC)C(=O)C1CCCN(C/C=C/c2ccccc2)C1 (stereo not drawn)	-2.7*	-1	-1	-5	4	0	566	240
COCCNC(=O)C(c1cccs1)N(C(=O)Cn1nnc2ccccc21)c1cccc(C)c1 (stereo not drawn)	-18*	1	0	1	-0.47	9	679	234
Cc1sc2c(c1C)c(=O)n(-c1ccccc1)c1nnc(C)n21	0.037	-3	0	2	0.2	-23	x	x
Cc1ccc2oc(C(=O)Nc3c(C)n(C)n(-c4ccccc4)c3=O)c(C)c2c1	-0.049	-4	0	4	0.18	x	x	x
O=c1nccc(NCc2ccco2)[nH]1	0.1	0	0	5	0.001	4	x	x
COc1ccc(S(=O)(=O)N2CCCC(C(=O)O)C2)cc1Cl (stereo not drawn)	-0.67	-4	-1	-8	-1.8	5	x	x
CCC(c1ccccc1)c1nc(-c2ccccn2)no1 (stereo not drawn)	-6*	-1	0	-4	0.89	-12	621	239
CCOC(=O)C1=C(C)OC(N)=C(C#N)C1c1cc2c(cc1Br)OCO2 (stereo not drawn)	-1.9*	-1	0	0	-0.73	-20	417*	208
Cc1ccccc1N(CC(=O)NCCc1ccccc1)C(=O)c1ccc(N2CCCC2)nc1	-4.6*	3	0	-6	-0.95	-8	667	241
Cc1ccc(CS(=O)(=O)CCC(=O)NCCCN2CCCC2=O)cc1	0.85	-9	0	-1	0.14	3	x	x
COc1ccc2cc(C3(C)NC(=O)N(CC(=O)NCc4ccco4)C3=O)ccc2c1 (stereo not drawn)	0.17	3	0	6	0.046	6	x	x
CC1(C)CC(=O)c2c(nn(-c3ccccc3)c2N)C1	-2.4*	-1	-1	3	0.34	-4	517	241
N#Cc1c(-c2cccs2)cc(-c2ccccn2)nc1N	x	2	0	7	x	-52	x	x
SMILES	M1 antag	Jurkat viability	S1P3 agonist	JNK3 blocker	M1 ag	S1P1 ag-PAM	M1 antag conf	mGluR4 antag
CS(=O)(=O)N(CC(=O)O)c1ccc2c(c1)OCO2	-4.1*	1	-1	-14	-0.035	-39	655	254
O=S(=O)(CCN(CCS(=O)(=O)C(F)(F)F)CC1CCCO1)C(F)(F)F (stereo not drawn)	-0.024	13	-1	-3	0.37	12	x	x
CC1CCOC2(O1)C(=O)N(CN1CCN(c3ccccc3F)CC1)c1ccccc12 (stereo not drawn)	0.21	1	0	1	0.053	-3	x	x
CC(O)CNC(=O)C1CCN(Cc2ccc(OCc3ccccc3)cc2)CC1 (stereo not drawn)	-4.8*	-3	0	-2	-0.39	-2	572	232
CCc1cc2c(=O)c(-n3cnc4ccccc43)coc2cc1O	0.3	-3	0	-6	-0.75	27	x	x
Cc1ccc(Cn2c(CN3CC(C)OC(C)C3)nc3c2c(=O)[nH]c(=O)n3C)cc1 (stereo not drawn)	-5.2*	8	-1	-1	0.036	-1	546	183
Cc1ccc(C)c(/C(O)=C2/C(=O)C(=O)N(CCN3CCOCC3)C2c2ccco2)c1 (stereo not drawn)	0.017	4	0	1	-0.52	9	x	x
Cc1ccc(NC(=O)Cn2cccc2)c(Br)c1	-2.9*	-11	0	-8	0.37	-10	566	247
CCSC1=C(C#N)C(c2ccc(C)s2)CC(=O)N1 (stereo not drawn)	0.015	0	0	4	-0.76	0	x	x
CCN1CCN(c2ncc(C(=O)Nc3c(F)cc(F)cc3Br)c3ccccc23)CC1	-10*	5	-1	-4	-1.6	14	201*	198
COc1cccc(OC)c1C(=O)N1CCN(Cc2ccccc2C(F)(F)F)CC1	-3*	2	-1	1	-0.038	-14	540	200
COc1ccccc1-c1nnc(SCC(=O)OC(C)C)o1	-0.1	0	-1	3	-0.48	0	x	x
Nn1c(Nc2ccccc2)nc2ccccc2c1=O	-0.65	-1	-1	0	-0.66	-4	x	x
CCOC(=O)C(C)Sc1nnc2n1C(C)(C)Cc1ccccc1-2 (stereo not drawn)	x	-6	0	1	x	-19	x	x
c1coc(CNc2ncnc3sc4c(c23)CCCCC4)c1	-0.62	1	-1	11	0.00056	-14	x	x
